Screening data deposited in PubChem BioAssay by Johns Hopkins Ion Channel Center.
TRPC4 inh: blocks the mouse TRPC4 cation channel. HEK293 TRPC4beta/mu-opioid, DAMGO-evoked Fluo4 calcium flux; stronger effect = lower value. B-score at 10 µM. 0.39% of 300,000 active. AID 2247;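 active means B-score over 3 SD under the library average, no early fluorescence shift, positive overall ratio signal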
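Assay system: HEK293 cells with stable TRPC4beta plus mu-opioid receptor expression; Probe or stimulus: DAMGO in two steps, submaximal then maximal; Dosing: single-point compound dosing; Measured by: Fluo4 calcium-dye fluorescence, kinetic read; Read-out basis: B score from integrated Fluo4 fluorescence ratio.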
TRPC6 inhibitor: inhibitors of mouse TRPC6 channel; Q61143; HEK293-TRPC6, membrane potential dye, ACh-evoked depolarization; stronger effect = lower value; B-score at 10 µM; 1.1% of 310,000 active; AID 2553;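 active means B-score under library mean minus 3 SD, initial fluorescence not abnormally high, positive integrated signal ratio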;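 further: B-score derived from integrated fluorescence ratio over the kinetic read; more negative B-score means stronger inhibition of depolarization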
Target sequence (Q61143 whole entry, looked up): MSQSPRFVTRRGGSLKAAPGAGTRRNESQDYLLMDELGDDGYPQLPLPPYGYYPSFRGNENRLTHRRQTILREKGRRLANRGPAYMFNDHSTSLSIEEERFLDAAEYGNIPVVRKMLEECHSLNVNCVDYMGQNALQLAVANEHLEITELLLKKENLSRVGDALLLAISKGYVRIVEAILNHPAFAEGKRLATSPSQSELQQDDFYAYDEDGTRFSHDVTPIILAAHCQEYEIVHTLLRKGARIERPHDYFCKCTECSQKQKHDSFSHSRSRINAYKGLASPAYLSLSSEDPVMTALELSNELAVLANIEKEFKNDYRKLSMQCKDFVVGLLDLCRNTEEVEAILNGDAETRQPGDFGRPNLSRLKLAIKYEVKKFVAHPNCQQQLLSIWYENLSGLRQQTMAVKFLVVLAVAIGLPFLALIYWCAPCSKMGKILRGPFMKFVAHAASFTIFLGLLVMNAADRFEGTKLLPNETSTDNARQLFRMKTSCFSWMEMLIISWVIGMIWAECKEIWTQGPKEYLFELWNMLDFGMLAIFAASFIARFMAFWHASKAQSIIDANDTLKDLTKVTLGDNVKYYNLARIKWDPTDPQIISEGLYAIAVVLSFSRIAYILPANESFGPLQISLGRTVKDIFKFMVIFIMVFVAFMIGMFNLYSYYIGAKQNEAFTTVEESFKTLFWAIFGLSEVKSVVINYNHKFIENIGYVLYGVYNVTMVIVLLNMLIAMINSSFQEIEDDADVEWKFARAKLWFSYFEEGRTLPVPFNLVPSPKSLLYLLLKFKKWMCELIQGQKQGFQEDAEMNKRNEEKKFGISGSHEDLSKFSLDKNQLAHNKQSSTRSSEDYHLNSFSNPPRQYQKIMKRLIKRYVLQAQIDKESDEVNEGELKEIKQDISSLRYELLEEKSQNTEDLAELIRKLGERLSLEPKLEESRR
TRPC4 agonist: TRPC4 (mouse) channel activation; Q9QUQ5; HEK293 TRPC4beta/mu-opioid, Fluo4 calcium fluorescence; stronger effect = higher value; B-score at 10 µM; 0.49% of 310,000 active;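 active means B-score above 5 SD of library B-scores, and initial fluorescence ratio not above library mean plus 5 SD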;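 further: positive B-score marks a calcium rise read as TRPC4 activation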
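Incubation: 45 min room-temperature Fluo4 loading, 110 s read / System: HEK293 cells stably co-expressing mouse TRPC4beta and mu-opioid receptor / Signal: Fluo4 fluorescence, kinetic / Control set: buffer (low) and maximal DAMGO (high) / Measure: integrated baseline-normalised fluorescence ratio, converted to per-well B score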
TRPC6 act: activators of mouse TRPC6 channel | 0.13% of 310,000 active | B-score at 10 µM | HEK293-TRPC6 membrane potential dye fluorescence; stronger effect = higher value | Q61143 | AID 2550;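 active means B-score of the integrated fluorescence ratio above library mean plus 3 SD, and starting fluorescence ratio within library mean plus 5 SD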;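 further: higher score means more depolarization so channel activation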
TRPC4 potent: TRPC4 (mouse) allosteric potentiation | Q9QUQ5 | B-score at 10 µM | HEK293 TRPC4beta/mu-opioid, DAMGO EC20, Fluo-4 Ca2+ flux; stronger effect = higher value | 0.42% of 310,000 active;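 active means B-score of calcium response area above 5 SD of library B-scores, with initial fluorescence ratio within 5 SD of library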
Large screens that a line does not name were inactive. Rows were chosen to be rich in hits. Some 2.3% of all compounds tested hit in one or more screens of this group.

CN1CCC(=O)N([C@H](CSc2ccc(Br)cc2)Cc2ccccc2)CC1	TRPC4 agonist 79
CN(C)CCCN(C(=O)c1ccc(C(=O)c2ccccc2)cc1)c1nc2ccc(F)cc2s1	TRPC4 agonist 121
C=CSc1sc(Cl)c(N2CCOCC2)c1[N+](=O)[O-]	none
CSc1ccc(CNC(=O)C(C)n2nc(C)c3c(C)n(-c4ccccc4)nc3c2=O)cc1 (stereo not drawn)	none
CC(=O)C(C)Oc1ccc(Cc2ncc(C(F)(F)F)cc2Cl)cc1 (stereo not drawn)	none
COc1ccc(C(CNC(=O)c2cccc3cccnc23)N(C)C)cc1 (stereo not drawn)	TRPC4 inh -7, TRPC4 agonist 108
O=C(Nc1ccccc1)C1CC(=O)N(Cc2ccccc2)C1 (stereo not drawn)	none
Cc1ccc(COn2c(-c3ccc(Cl)cc3Cl)nc3ncccc32)cc1	TRPC4 inh -8, TRPC4 agonist 59
COc1ccc(/C=C2\SC(=O)N(CC(=O)Nc3ccc(F)cc3)C2=O)cc1O	TRPC4 potent 11
CCc1nc2ccccc2n1Cc1ccccc1OC	TRPC4 inh -5
CCCN(CCC)CCNC(=S)Nc1ccc2nc3n(c(=O)c2c1)CCCCC3	TRPC4 agonist 88
CC(=O)C12CCCCC1CC1[C@@H]3CC(C)C4=CC(=O)CC[C@]4(C)C3CC[C@@]12C (stereo partly drawn)	TRPC4 potent 12
Cc1ccc(CNc2ccc3c(c2)ncn3C(C)C)cc1	TRPC4 agonist 45
NS(=O)(=O)c1ccc(Oc2ccc(S(N)(=O)=O)cc2)cc1	TRPC4 potent 96
O=C(Nc1ccccc1)C1=C[C@@H](C2CCCCC2)C[C@@H](OCc2ccc(CO)cc2)O1	none
CCOC(=O)N1CCC(n2c(SCC(=O)OCc3ccccc3)nc3ccsc3c2=O)CC1	none
O=C(Nc1ccsc1C(=O)O)c1ccc(Cl)cc1	none
CCOC(=O)c1nnn2c1nc(N1CCCCC1)c1ccccc12	none
CSCC(C)N1CCC(Oc2cccc(C(=O)NCc3ccccn3)c2)CC1 (stereo not drawn)	TRPC6 inhibitor -5.7
N=c1oc2ccc(Br)cc2cc1C(=O)NCc1ccc(F)cc1	TRPC4 potent 12
Oc1c(Br)cc(Br)cc1C=Nc1cccc2ncccc12	none
COc1ccc(-n2c(C)cc(C(=O)Cn3nnc4ccccc4c3=O)c2C)cc1	none
COc1ccc(C(CCNCc2ccc(N(C)C)cc2)c2ccccc2)cc1 (stereo not drawn)	TRPC4 agonist 104
CC[n+]1c(/C=C2/C=C(C)CC(C)C2)sc2ccccc21 (stereo not drawn)	none
CCCCN(CC)CCCNC(=O)CN1C(=O)CSc2ccc(S(=O)(=O)N3CCOCC3)cc21	TRPC4 agonist 55
O=[N+]([O-])c1ccccc1NC1CCN(Cc2ccccc2)CC1	none
COc1ccc(SC[C@H](Cc2ccccc2)N2CCN(C)CCC2=O)cc1	TRPC4 inh -8
O=C(CN1CCC(n2nnc3cc(F)ccc32)CC1)NNC(=O)c1ccccc1	none
CCCN1CCN(C(c2cc3cc4c(cc3[nH]c2=O)OCO4)c2nnnn2C(C)(C)C)CC1 (stereo not drawn)	none
CCN(CC)CCn1c(NC(=O)c2ccc(C)cc2)nc2ccccc21	none
Cc1ccc(SC[C@H](Cc2ccccc2)N2CCN(C)CCC2=O)cc1	TRPC4 agonist 81 (no result: TRPC4 inh)
C=CCc1ccccc1OCCOc1ccc([N+](=O)[O-])cc1/C=N/NC(N)=O	none
Cc1ccc(/C=C2\SC(=S)N(C(Cc3ccccc3)C(=O)O)C2=O)cc1 (stereo not drawn)	TRPC4 inh -8
Cc1cccc(S(=O)(=O)NCCNS(=O)(=O)c2cccc(C)c2)c1	none
CC1(C)CC2CC(C)(CN2CC(O)COc2ccccc2)C1 (stereo not drawn)	TRPC4 inh -9
CC1CCCCC1NC(=O)CCNC(=O)N1CC(=O)Nc2ccccc21 (stereo not drawn)	none
C#CCCOC(=O)N1C2=NC(C(=O)OC)=C(C(=O)OC)[C@@H]3N(Cc4ccccc4)c4ccccc4[C@]23C[C@H]1C(=O)OC	TRPC4 potent 10
Cc1ccc(S(=O)(=O)Nc2cccc(C(=O)NCc3ccccn3)c2)cc1F	none
O=[N+]([O-])c1cc(Br)c(Nc2ccccc2)c([N+](=O)[O-])c1	none
CC(=O)Nc1nc(CCN2C(=O)c3ccccc3C2=O)cs1	none
CCN(Cc1ccccc1)S(=O)(=O)c1ccc(C(=O)N(CCCN(C)C)c2nc3ccc(F)cc3s2)cc1	TRPC4 agonist 63
N=C1SCC(=O)N1c1ccc(Cl)cc1	none
CCOC(=O)C1=C(CNCCc2ccc(Cl)cc2)NC(=O)NC1c1cccc([N+](=O)[O-])c1 (stereo not drawn)	TRPC4 potent 17
Cc1ccccc1NC(=S)N(CCN1CCOCC1)Cc1ccccc1F	none
c1ccc2c(-c3cn4ccccc4n3)c[nH]c2c1	TRPC4 inh -9, TRPC6 inhibitor -5.5
CCCN(CCC)CCCNC(=O)c1ccc2c(Cl)c3c(nc2c1)CCC3	TRPC4 agonist 124
CC(C)C(=O)Nc1ccc(C(=O)Nc2nnc(C(C)(C)C)s2)cc1	TRPC4 inh -6
CN(Cc1ccccc1)C(=O)C1CCCN1S(=O)(=O)c1ccc2c(c1)n(C)c(=O)c(=O)n2C (stereo not drawn)	none
C(C#CCCCCCCCCC[n+]1ccccc1)#CCCCCCCCCC[n+]1ccccc1	TRPC4 agonist 84
CCn1c2ccccc2c2cc(NC(=O)CN3CCCC3)ccc21	TRPC4 potent 28
CCOC(=O)CCn1c(=O)c2c(nc(Br)n2Cc2ccccc2)n(C)c1=O	TRPC4 inh -5
Cc1cc(N2CCN(c3nc(-c4ccc([N+](=O)[O-])cc4)cs3)CC2)c2ccccc2n1	none
Cc1oc(-c2ccc(-c3ccccc3)cc2)nc1CN(CCO)C(C)C	none
COC(=O)c1cccc2c1-c1ccccc1/C2=N\NC(N)=O	none
OCC(O)CN1CCCC1 (stereo not drawn)	none
O=C(NCCN1CCOCC1)c1cc2sccc2n1Cc1ccc(F)cc1	TRPC4 inh -7
O=C(OCN1C(=O)c2ccccc2C1=O)c1cccnc1SC(F)F	none
CC1CCCCN1S(=O)(=O)c1ccc(C(=O)N(CCCN(C)C)c2nc3ccc(Br)cc3s2)cc1 (stereo not drawn)	TRPC4 agonist 143
O=C(NCCc1ccccc1)c1cnc2ccccc2n1	TRPC4 potent 16
CCCCN(C)CCNC(=O)C(NC(=O)C1CCC(C)CC1)C(C)C (stereo not drawn)	TRPC4 agonist 52
Cc1cc2oc(C(=O)N(Cc3cccs3)C3CCS(=O)(=O)C3)cc(=O)c2cc1Cl (stereo not drawn)	TRPC4 potent 95
CCN(c1ccccc1)S(=O)(=O)c1cc([N+](=O)[O-])ccc1N	TRPC6 inhibitor -5.6
